From ChEMBL document CHEMBL3124861, “Application of ProTide technology to gemcitabine: a successful approach to overcome the key cancer resistance mechanisms leads to a new agent (NUC-1031) in clinical development” (J Med Chem, 2014)
One block for each molecule: values may come before it. Active and inactive are the calls of the source. The rule behind the calls is not given here.

Key:
[1] = Prodrug activation assessed as carboxypeptidase Y (unknown origin)-mediated formation of (S)-2-((((2R,3R,5R)-5-(4-amino-2-oxopyrimidin-1(2H)-yl)-4,4-difluoro-3-hydroxytetrahydrofuran-2-yl)methoxy)oxidophosphorylamino)propanoate at 3 mg measured within 12 hrs by [31P]-NMR spectroscopic analysis
Procedure, shortened: (§1)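 The prodrug was dissolved in acetone-d6 with Trizma buffer (pH 7.6). A blank spectrum was recorded at 25 °C, then carboxypeptidase Y was added. Conversion was followed by 31P NMR spectra recorded over time, with peaks assigned by chemical shift.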

[2] = Prodrug activation assessed as carboxypeptidase Y (unknown origin)-mediated formation of (S)-2-((((2R,3R,5R)-5-(4-amino-2-oxopyrimidin-1(2H)-yl)-4,4-difluoro-3-hydroxytetrahydrofuran-2-yl)methoxy)oxidophosphorylamino)propanoate at 3 mg measured after 10 mins by [31P]-NMR spectroscopic analysis; procedure, shortened: as §1
[3] = Prodrug activation assessed as carboxypeptidase Y (unknown origin)-mediated formation of (2S)-2-((((2R,3R,5R)-5-(4-amino-2-oxopyrimidin-1(2H)-yl)-4,4-difluoro-3-hydroxytetrahydrofuran-2-yl)methoxy)(phenoxy)phosphorylamino)propanoate at 3 mg measured within 10 mins by [31P]-NMR spectroscopic analysis; procedure, shortened: as §1
CCRF-CEM = test: Cytostatic activity against human CEM cells after 72 hrs by coulter counter analysis; assay type: functional, cell-based
Procedure, shortened: (§2)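 Tumor cell proliferation assay with murine leukemia and human T-lymphoblast cells. IC50 is the concentration that inhibits proliferation by 50%. Values are means of at least two independent experiments.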

L1210 = test: Cytostatic activity against mouse L1210 cells after 48 hrs by coulter counter analysis; assay type: functional, cell-based; conditions: L1210, 48 h; procedure, shortened: as §2
MIA PaCa-2 [4] = test: Cytostatic activity against human MIAPaCa2 cells after 72 hrs by MTS assay; assay type: functional, cell-based; conditions: MIA PaCa-2, 72 h
Procedure, shortened: (§3)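 Pancreatic carcinoma cell proliferation assay. IC50 is the concentration that inhibits tumor cell proliferation by 50%. Values are means of at least two independent experiments.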

BXPC-3 [5] = test: Cytostatic activity against human BxPC3 cells after 72 hrs by MTS assay; assay type: functional, cell-based; conditions: BXPC-3, 72 h; procedure, shortened: as §3
Serum [6] = test: Prodrug activation in rat serum assessed as formation of (S)-2-((((2R,3R,5R)-5-(4-amino-2-oxopyrimidin-1(2H)-yl)-4,4-difluoro-3-hydroxytetrahydrofuran-2-yl)methoxy)oxidophosphorylamino)propanoate at 5 mg measured after 6.5 mins by [31P]-NMR spectroscopic analysis; assay type: cell-free
Procedure, shortened: (§4)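 The prodrug was incubated in human or rat serum and followed over time by 31P NMR. Metabolites were assigned by chemical shift. Human serum spectra were resolved by Lorentz-Gauss deconvolution.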

Mus musculus [7] = test: Toxicity in Balb/c nude mouse xenografted with human BxPC3 cells assessed as change in body weight at 0.19 to 0.076 mmol/kg, ip administered 2 times per week for 2 weeks measured every week during compound treatment; assay type: organism-based, BXPC-3; conditions: in vivo, 336 h
BXPC-3 [8] = test: Antitumor activity against human BxPC3 cells xenografted in Balb/c nude mouse assessed as tumor growth inhibition at 0.19 mmol/kg, ip administered every week for 3 weeks; assay type: functional, organism-based
MIA PaCa-2 [9] = test: Antitumor activity against human MIAPaCa2 cells xenografted in Balb/c nude mouse assessed as tumor growth inhibition at 0.076 mmol/kg, ip measured on day 7; assay type: functional, organism-based
MIA PaCa-2 [10] = test: Antitumor activity against human MIAPaCa2 cells xenografted in Balb/c nude mouse assessed as tumor growth inhibition at 0.19 mmol/kg, ip administered every week for 3 weeks; assay type: functional, organism-based
Mus musculus [11] = test: Toxicity in Balb/c nude mouse xenografted with human MIAPaCa2 cells assessed as change in body weight at 0.19 to 0.076 mmol/kg, ip administered 2 times per week for 2 weeks measured every week during compound treatment relative to vehicle-treated control; assay type: organism-based, MIA PaCa-2; conditions: in vivo, 336 h
[12] = Prodrug activation in human BxPC3 cells assessed as formation of dFdCTP after 24 hrs in presence of hENT1 inhibitor NBTI; assay type: cell-based; conditions: bxpc-3, 24 h
Procedure, shortened: (§5)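 Pancreatic cells were exposed to the agent for 24 h, with or without a dCK inhibitor or the hENT1 inhibitor NBTI. Intracellular dFdCTP was measured by UPLC-MS/MS on a C18 column. Elution used a 10 mM ammonium acetate/acetonitrile gradient at 700 μL/min. Detection was by triple-quadrupole heated electrospray, transition m/z 502.0→159.0 at 37 V collision energy.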

[13] = Prodrug activation in human MIAPaCa2 cells assessed as formation of dFdCTP after 24 hrs in presence of dCK inhibitor 2T2D; assay type: cell-based; conditions: mia paca-2, 24 h; procedure, shortened: as §5
[14] = Prodrug activation in human BxPC3 cells assessed as formation of dFdCTP after 24 hrs in presence of dCK inhibitor 2T2D; assay type: cell-based; conditions: bxpc-3, 24 h; procedure, shortened: as §5
[15] = Prodrug activation in human MIAPaCa2 cells assessed as formation of dFdCTP after 24 hrs in presence of hENT1 inhibitor NBTI; assay type: cell-based; conditions: mia paca-2, 24 h; procedure, shortened: as §5
Cytidine deaminase = Cytidine deaminase (Homo sapiens, UniProt P32320); test: Drug degradation assessed as recombinant human cytidine deaminase-mediated dFdU formation at 100 uM measured at 30 mins by UV absorption spectroscopic analysis; assay type: ADME; conditions: 0.5 h
Procedure, shortened: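 The nucleoside or prodrug was incubated with cytidine deaminase for 30 min. Deamination was followed by UV absorbance spectra recorded between 220 and 350 nm.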

[16] = Cytotoxicity against human PANC1 cells assessed as cell viability by MTT assay in presence of hENT1 inhibitor dipyridamole; assay type: functional, cell-based; conditions: PANC-1
Procedure, shortened: (§6)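 PANC1 pancreatic cancer cells were grown with the test agent, with or without dipyridamole to block hENT1 nucleoside transport. Viable cells were counted by colorimetric MTT assay, and EC50 was taken as the concentration blocking proliferation by 50%.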

[17] = Cytotoxicity against human PANC1 cells assessed as cell viability by MTT assay in absence of hENT1 inhibitor dipyridamole; assay type: functional, cell-based; conditions: PANC-1; procedure, shortened: as §6
[18] = Cytotoxicity against human RT112 cells assessed as cell viability by MTT assay in presence of dCK substrate deoxycytidine; assay type: functional, cell-based; conditions: RT-112
Procedure, shortened: (§7)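 RT112 cancer cells were grown with the test agent, with or without 2′-deoxycytidine as a competing dCK substrate to mimic dCK down-regulation. Viable cells were counted by colorimetric MTT assay, and EC50 was taken as the concentration blocking proliferation by 50%.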

[19] = Cytotoxicity against human RT112 cells assessed as cell viability by MTT assay in absence of dCK substrate deoxycytidine; assay type: functional, cell-based; conditions: RT-112; procedure, shortened: as §7
Serum [20] = test: Prodrug activation in human serum assessed as formation of (S)-2-((((2R,3R,5R)-5-(4-amino-2-oxopyrimidin-1(2H)-yl)-4,4-difluoro-3-hydroxytetrahydrofuran-2-yl)methoxy)oxidophosphorylamino)propanoate at 5 mg measured after 5.5 hrs by [31P]-NMR spectroscopic analysis; assay type: cell-free; procedure, shortened: as §4
MIA PaCa-2 [21] = test: Ratio of gemcitabine IC50 to compound IC50 for human MIAPaCa2 cells after 72 hrs by MTS assay; assay type: functional
[22] = Metabolic stability in human liver microsomes assessed as compound remaining at 0.5 uM after 1 hr by HPLC-Ms/Ms analysis; assay type: ADME; conditions: read-out: Stability
Procedure, shortened: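 Compounds incubated with human liver microsomes for 1 h. Percentage of parent remaining measured.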

[23] = Half life in human hepatocytes at 1 uM; assay type: ADME, cell-based, Hepatocyte
Procedure, shortened: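 Compounds incubated with human hepatocytes. Half-life determined.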

BXPC-3 [24] = test: Ratio of gemcitabine IC50 to compound IC50 for human BxPC3 cells after 72 hrs by MTS assay; assay type: functional

Chain of Cytidine deaminase (P32320 whole entry): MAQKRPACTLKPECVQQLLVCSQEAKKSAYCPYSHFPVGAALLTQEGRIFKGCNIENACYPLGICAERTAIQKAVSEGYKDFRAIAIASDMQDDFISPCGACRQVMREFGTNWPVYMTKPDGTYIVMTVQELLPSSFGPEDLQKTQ

SMILES: C[C@H](NP(=O)(OC[C@H]1O[C@@H](n2ccc(N)nc2=O)C(F)(F)[C@@H]1O)Oc1ccccc1)C(=O)OCc1ccccc1 (stereo partly specified) [FOSGEMCITABINE PALABENAMIDE]
Drug metabolism [1]: Active
Drug metabolism [2]: Active
Drug metabolism [3]: Active
IC50 (CCRF-CEM): 100 nM
IC50 (L1210): 35 nM
IC50 (MIA PaCa-2 [4]): 440 nM
IC50 (BXPC-3 [5]): 150 nM
Drug metabolism (Serum [6]): Active
Activity (Mus musculus [7]): Non-toxic
TGI (BXPC-3 [8]): Active
TGI (MIA PaCa-2 [9]): Active
TGI (MIA PaCa-2 [10]): Active
Activity (Mus musculus [11]): < 4%
Drug metabolism [12]: Active
Drug metabolism [13]: Active
Drug metabolism [14]: Active
Drug metabolism [15]: Active
Stability (Cytidine deaminase): Stable
EC50 [16]: 162000 nM
EC50 [17]: 190000 nM
EC50 [18]: 0.7 nM
EC50 [19]: 0.2 nM
Drug metabolism (Serum [20]): Active

SMILES: C[C@H](NP(=O)(OC[C@H]1O[C@@H](n2ccc(N)nc2=O)C(F)(F)[C@@H]1O)Oc1ccccc1)C(=O)OC1CCCCC1 (stereo partly specified)
IC50 (CCRF-CEM): 420 nM
IC50 (L1210): 600 nM

SMILES: CC(C)OC(=O)[C@H](C)NP(=O)(OC[C@H]1O[C@@H](n2ccc(N)nc2=O)C(F)(F)[C@@H]1O)Oc1ccccc1 (stereo partly specified)
IC50 (CCRF-CEM): > 5000 nM
IC50 (L1210): > 5000 nM
IC50 (MIA PaCa-2 [4]): > 5000 nM
IC50 (BXPC-3 [5]): > 5000 nM

SMILES: CCCCCCOC(=O)[C@H](C)NP(=O)(OC[C@H]1O[C@@H](n2ccc(N)nc2=O)C(F)(F)[C@@H]1O)Oc1ccccc1 (stereo partly specified)
IC50 (CCRF-CEM): 81 nM
IC50 (L1210): 16 nM

IC50 (MIA PaCa-2 [4]): 460 nM
IC50 (BXPC-3 [5]): 150 nM
SMILES: C[C@H](NP(=O)(OC[C@H]1O[C@@H](n2ccc(N)nc2=O)C(F)(F)[C@@H]1O)Oc1cccc2ccccc12)C(=O)OC1CCCC1 (stereo partly specified)
IC50 (CCRF-CEM): 110 nM
IC50 (L1210): 180 nM
Ratio IC50 (MIA PaCa-2 [21]): 2

SMILES: CCCCCOC(=O)C(C)(C)NP(=O)(OC[C@H]1O[C@@H](n2ccc(N)nc2=O)C(F)(F)[C@@H]1O)Oc1cccc2ccccc12 (stereo partly specified)
IC50 (CCRF-CEM): 130 nM
IC50 (L1210): 160 nM

remaining at 1 h, 0.5 µM [22]: 1%
half-life at 1 µM [23]: 1.32 h
IC50 (MIA PaCa-2 [4]): 570 nM
IC50 (BXPC-3 [5]): 240 nM
SMILES: C[C@H](NP(=O)(OC[C@H]1O[C@@H](n2ccc(N)nc2=O)C(F)(F)[C@@H]1O)Oc1cccc2ccccc12)C(=O)OCc1ccccc1 (stereo partly specified)
IC50 (CCRF-CEM): 100 nM
IC50 (L1210): 35 nM
Ratio IC50 (BXPC-3 [24]): 2
Ratio IC50 (MIA PaCa-2 [21]): 2
